The target in assay [1] is Protein kinase C alpha type (Homo sapiens, UniProt P17252). In words: Evaluated against recombinant human Protein kinase C alpha. The method in brief:
(§1)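 Recombinant human PKC isozymes expressed in SF9 cells via baculovirus, partly purified (50–90%). 32P transfer from 30 μM [32P]ATP to 200 μg/mL histone IIIS in 20 mM Hepes pH 7.5, 10 mM MgCl2, EGTA, CaCl2, phosphatidylserine, and diacylglycerol at the isozyme-dependent level giving half-maximal activation. 10 min at 30 °C, TCA stop, filter counting. No-lipid background subtracted.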

Assay [2] can be described thus: Inhibition of rat brain Ca 2+/Calmodulin dependent kinase. An outline of the steps: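 Ca2+/calmodulin kinase isolated from rat brain homogenate; 50 mM Tris-HCl pH 7.5, 5 mM β-mercaptoethanol, 400 μM EGTA, 700 μM CaCl2, 10 mM MgCl2, 200 μg/mL histone type HA, 30 μM [γ-32P]ATP, inhibitor in DMSO. Room temperature 10 min, ice-cold TCA plus BSA stop, precipitate filtered and β-counted.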

For assay [3], the target named is T1, Protein kinase C beta type (Homo sapiens, UniProt P05771). In words: Evaluated against recombinant human Protein kinase C beta 1. An outline of the steps:
as §1

Assay [4] has as its target Protein kinase C delta type (Homo sapiens, UniProt Q05655). In words: Evaluated against recombinant human Protein kinase C delta. An outline of the steps: as §1
Assay [5] has as its target T2, Protein kinase C eta type (Homo sapiens, UniProt P24723). In words: Evaluated against recombinant human Protein kinase C eta. The method in brief: as §1
For assay [6], the target named is Protein kinase C gamma type (Homo sapiens, UniProt P05129). In words: Evaluated against recombinant human Protein kinase C gamma. The method in brief: as §1
A short description of assay [7]: Inhibition of rat brain Casein kinase II. The method in brief: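 Casein kinase II isolated from rat brain homogenate; 20 mM Tris-HCl pH 7.5, 5 mM NaF, casein substrate, 10 mM MgCl2, 30 μM [γ-32P]ATP, inhibitor in DMSO. Room temperature 10 min, stopped with ice-cold TCA plus BSA; precipitate filtered onto glass fiber and β-counted.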
For assay [8], the target named is T1, Protein kinase C beta type. Description: Evaluated against recombinant human Protein kinase C beta 2. An outline of the steps: as §1
Assay [9] in a line: Evaluated against bovine heart Protein Kinase A (PKA).
Assay [10] concerns the target T3, Protein kinase C epsilon type (Homo sapiens, UniProt Q02156).
T3 sequence (Q02156 whole entry): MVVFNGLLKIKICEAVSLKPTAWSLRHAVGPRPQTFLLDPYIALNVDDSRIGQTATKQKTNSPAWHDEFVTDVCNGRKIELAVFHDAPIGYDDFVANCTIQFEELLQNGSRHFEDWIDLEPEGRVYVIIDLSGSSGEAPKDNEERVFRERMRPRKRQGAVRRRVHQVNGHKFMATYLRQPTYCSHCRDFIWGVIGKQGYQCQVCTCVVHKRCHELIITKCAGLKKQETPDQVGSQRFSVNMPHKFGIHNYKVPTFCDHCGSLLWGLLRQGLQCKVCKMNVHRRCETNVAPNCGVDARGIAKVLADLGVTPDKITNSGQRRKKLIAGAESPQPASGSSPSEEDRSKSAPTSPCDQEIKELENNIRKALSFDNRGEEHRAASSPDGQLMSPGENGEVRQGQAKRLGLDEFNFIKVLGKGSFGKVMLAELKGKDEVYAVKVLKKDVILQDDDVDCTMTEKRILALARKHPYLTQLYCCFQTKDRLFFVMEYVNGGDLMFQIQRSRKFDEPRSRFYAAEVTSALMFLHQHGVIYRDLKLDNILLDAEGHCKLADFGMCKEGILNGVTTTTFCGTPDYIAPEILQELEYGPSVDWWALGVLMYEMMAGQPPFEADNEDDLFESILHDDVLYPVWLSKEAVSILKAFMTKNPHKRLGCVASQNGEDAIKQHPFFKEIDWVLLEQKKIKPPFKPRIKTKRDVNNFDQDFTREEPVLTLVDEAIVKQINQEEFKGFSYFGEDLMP
Description: Evaluated against recombinant human Protein kinase C epsilon. The method in brief:
as §1

Assay [11] concerns the target Proto-oncogene tyrosine-protein kinase Src (Homo sapiens, UniProt P12931). In words: Inhibition of src Protein Tyrosine Kinase. An outline of the steps: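 p60src tyrosine kinase with Raytide peptide substrate, run by the supplier's protocol except that Triton X-100 replaced Brij 35.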
The target in assay [12] is T2, Protein kinase C eta type. Description: Inhibition of recombinant human Protein kinase C eta. An outline of the steps:
as §1

Assay [13] addresses neutrophil superoxide release (Homo sapiens). Description: Inhibition of neutrophil superoxide release.

T1 sequence (P05771 whole entry): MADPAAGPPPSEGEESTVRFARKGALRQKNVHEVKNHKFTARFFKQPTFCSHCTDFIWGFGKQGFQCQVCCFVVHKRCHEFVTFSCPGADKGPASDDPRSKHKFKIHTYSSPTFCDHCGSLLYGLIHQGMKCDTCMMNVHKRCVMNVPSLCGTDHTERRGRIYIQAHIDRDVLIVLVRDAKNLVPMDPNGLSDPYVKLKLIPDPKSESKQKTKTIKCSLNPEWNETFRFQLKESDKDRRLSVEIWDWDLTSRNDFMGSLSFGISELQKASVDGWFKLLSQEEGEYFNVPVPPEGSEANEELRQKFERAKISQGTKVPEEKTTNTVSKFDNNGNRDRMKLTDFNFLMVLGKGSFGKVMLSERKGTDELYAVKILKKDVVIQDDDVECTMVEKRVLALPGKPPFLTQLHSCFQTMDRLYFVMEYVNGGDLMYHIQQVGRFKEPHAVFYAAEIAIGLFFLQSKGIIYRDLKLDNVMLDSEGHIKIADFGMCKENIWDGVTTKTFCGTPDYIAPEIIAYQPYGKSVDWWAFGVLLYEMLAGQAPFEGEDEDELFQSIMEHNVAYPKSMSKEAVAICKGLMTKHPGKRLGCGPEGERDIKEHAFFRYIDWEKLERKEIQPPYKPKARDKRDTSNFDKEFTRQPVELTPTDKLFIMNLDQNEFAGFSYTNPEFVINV
T2 sequence (P24723 whole entry): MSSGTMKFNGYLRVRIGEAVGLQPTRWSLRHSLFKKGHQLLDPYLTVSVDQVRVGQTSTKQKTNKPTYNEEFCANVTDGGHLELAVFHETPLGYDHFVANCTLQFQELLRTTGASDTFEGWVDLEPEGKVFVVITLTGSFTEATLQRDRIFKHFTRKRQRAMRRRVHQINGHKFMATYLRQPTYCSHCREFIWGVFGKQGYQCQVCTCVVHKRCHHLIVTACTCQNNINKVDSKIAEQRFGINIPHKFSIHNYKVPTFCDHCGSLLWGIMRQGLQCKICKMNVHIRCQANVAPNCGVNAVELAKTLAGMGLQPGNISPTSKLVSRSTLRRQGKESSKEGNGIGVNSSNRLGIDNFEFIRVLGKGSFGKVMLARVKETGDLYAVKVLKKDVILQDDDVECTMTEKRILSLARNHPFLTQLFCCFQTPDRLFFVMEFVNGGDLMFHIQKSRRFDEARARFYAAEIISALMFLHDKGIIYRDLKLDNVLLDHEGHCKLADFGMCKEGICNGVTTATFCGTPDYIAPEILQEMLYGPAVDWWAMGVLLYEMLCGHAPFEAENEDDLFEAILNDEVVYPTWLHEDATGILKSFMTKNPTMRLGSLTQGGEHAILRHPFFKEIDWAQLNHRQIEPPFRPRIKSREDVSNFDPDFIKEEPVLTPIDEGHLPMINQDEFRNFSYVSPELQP
Protein kinase C delta type, sequence (Q05655 whole entry): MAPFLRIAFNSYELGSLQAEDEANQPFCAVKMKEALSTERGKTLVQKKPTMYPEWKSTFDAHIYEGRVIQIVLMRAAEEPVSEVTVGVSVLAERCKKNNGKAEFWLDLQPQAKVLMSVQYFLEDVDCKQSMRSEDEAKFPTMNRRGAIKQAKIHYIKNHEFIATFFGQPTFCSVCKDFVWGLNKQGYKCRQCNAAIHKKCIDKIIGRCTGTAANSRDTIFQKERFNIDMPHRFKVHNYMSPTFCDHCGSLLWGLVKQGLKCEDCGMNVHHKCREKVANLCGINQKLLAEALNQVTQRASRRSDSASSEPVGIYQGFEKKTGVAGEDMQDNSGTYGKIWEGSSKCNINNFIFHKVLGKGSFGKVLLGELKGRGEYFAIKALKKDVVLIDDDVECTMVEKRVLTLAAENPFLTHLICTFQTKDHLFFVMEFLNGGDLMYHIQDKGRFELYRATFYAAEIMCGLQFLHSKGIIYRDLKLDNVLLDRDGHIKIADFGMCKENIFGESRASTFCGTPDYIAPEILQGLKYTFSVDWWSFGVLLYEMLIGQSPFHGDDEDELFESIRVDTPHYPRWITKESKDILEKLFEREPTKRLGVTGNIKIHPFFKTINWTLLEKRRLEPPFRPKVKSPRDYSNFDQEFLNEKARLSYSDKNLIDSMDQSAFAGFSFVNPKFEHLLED
Proto-oncogene tyrosine-protein kinase Src, sequence (P12931 2-536 limits assumed): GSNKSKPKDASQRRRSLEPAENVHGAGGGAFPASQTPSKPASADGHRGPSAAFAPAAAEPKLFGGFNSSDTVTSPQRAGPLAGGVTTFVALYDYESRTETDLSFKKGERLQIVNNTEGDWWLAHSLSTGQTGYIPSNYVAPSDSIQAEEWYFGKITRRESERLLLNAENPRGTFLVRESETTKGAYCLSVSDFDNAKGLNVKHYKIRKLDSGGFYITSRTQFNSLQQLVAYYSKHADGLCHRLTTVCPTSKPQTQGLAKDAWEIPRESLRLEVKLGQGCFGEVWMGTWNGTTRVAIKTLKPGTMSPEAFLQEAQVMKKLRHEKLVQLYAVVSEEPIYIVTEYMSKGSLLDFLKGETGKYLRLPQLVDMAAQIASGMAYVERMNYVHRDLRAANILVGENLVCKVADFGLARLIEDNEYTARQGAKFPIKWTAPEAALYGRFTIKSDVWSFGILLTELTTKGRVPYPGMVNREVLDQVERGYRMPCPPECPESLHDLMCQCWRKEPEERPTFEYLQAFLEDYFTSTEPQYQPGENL

As to `CC(CCc1ccc(O)cc1)OC(=O)c1cc(O)c(C(=O)c2c(O)cccc2C(=O)O)c(O)c1` (centres undefined), the IC50 is 410 nM in assay [1]; more than 50000 nM in [2]; 40 nM in assay [3]; 30 nM in [4]; 20 nM in [5]; 250 nM in assay [6]. Also, the IC50 was more than 50000 nM in [7], 30 nM in assay [8], more than 50000 nM in assay [9] and 280 nM in [10].

In the case of `O=C(OCCCCc1ccc(O)cc1)c1cc(O)c(C(=O)c2c(O)cccc2C(=O)O)c(O)c1`, the IC50 in [1] came to 3300 nM; in assay [3], 960 nM; in [4], 290 nM; in assay [5] it was 250 nM; in [6], 1400 nM; in assay [8] it was 370 nM. For the same compound, the IC50 in assay [9] is more than 50000 nM; in assay [10], 30000 nM.

For the compound `O=C(OCC(Cc1ccc(O)cc1)NS(=O)(=O)c1ccccc1)c1cc(O)c(C(=O)c2c(O)cccc2C(=O)O)c(O)c1` (centres undefined), the IC50 in assay [1] was found to be 110 nM; in assay [2], 32000 nM; in assay [3], 220 nM; in [4], 40 nM; in assay [5], 20 nM; in assay [6] it was 220 nM. Moreover, the IC50 was more than 50000 nM in assay [7]; 30 nM in [8]; more than 50000 nM in assay [9]; 320 nM in assay [10]; more than 12500 nM in [11].

For `O=C(OCC(NS(=O)(=O)c1ccccc1)c1ccc(O)cc1)c1cc(O)c(C(=O)c2c(O)cccc2C(=O)O)c(O)c1` (centres undefined), the IC50 is 3300 nM in [12]; more than 50000 nM in [1]; 11000 nM in [3]; 1900 nM in assay [4]; 4800 nM in [6]; 2800 nM in [8]. The IC50 in [9] and in assay [10] was more than 50000 nM in each case.

In the case of `COC(=O)c1cccc(O)c1C(=O)c1c(O)cc(C(=O)OC[C@@H](Cc2ccc(O)cc2)NS(=O)(=O)c2ccccc2)cc1O`, the IC50 was 18000 nM in assay [1]; 2200 nM in assay [3]; 360 nM in [4]; less than 50 nM in [5]; 4500 nM in [6]; 340 nM in [8]. Moreover, the IC50 in [9] was more than 50000 nM; in assay [13], 930 nM; in assay [10], 38000 nM.

In the case of `O=C(OCC(COc1ccc(O)cc1)NS(=O)(=O)c1ccccc1)c1cc(O)c(C(=O)c2c(O)cccc2C(=O)O)c(O)c1` (centres undefined), the IC50 in assay [1] is 18000 nM; in assay [3], 1600 nM; in assay [4], 220 nM; in assay [5], 500 nM; in [6], 1600 nM; in assay [8], 830 nM. The figures for the IC50 in assay [9] and in [10] were more than 50000 nM and 47000 nM, respectively.

In the case of `O=C(OC1CCCC1Oc1ccc(O)cc1)c1cc(O)c(C(=O)c2c(O)cccc2C(=O)O)c(O)c1` (centres undefined), the IC50 came to 220 nM in assay [1]; 20 nM in assay [3]; 20 nM in assay [4]; 10 nM in assay [5]; 250 nM in assay [6]; 20 nM in [8]. Moreover, the IC50 in assay [9] was more than 50000 nM; in assay [10], 240 nM.

For the compound `CS(=O)(=O)NC(COC(=O)c1cc(O)c(C(=O)c2c(O)cccc2C(=O)O)c(O)c1)Cc1ccc(O)cc1` (centres undefined), the IC50 in assay [1] was determined as 23000 nM; in [3], 220 nM; in [4] it was 410 nM; in [5], 390 nM; in assay [6] it was 5000 nM; in [8], 430 nM. Moreover, the concentration for half-maximal inhibition (IC50) in [9] and in assay [10] was more than 50000 nM throughout.

On to `O=C(OC[C@@H](Cc1ccc(O)cc1)NS(=O)(=O)c1ccccc1)c1cc(O)c(C(=O)c2c(O)cccc2C(=O)O)c(O)c1`, for which the IC50 in [1] amounted to 210 nM; in [3] it was 30 nM; in assay [4], 3 nM; in assay [5], 3 nM; in [6] it was 470 nM; in [8], 7 nM. Moreover, the IC50 in assay [9] was more than 50000 nM; in assay [10], 460 nM.

Take `O=C(N[C@@H]1CNCCC[C@H]1OC(=O)c1cc(O)c(C(=O)c2c(O)cccc2C(=O)O)c(O)c1)c1ccc(O)cc1` [BALANOL]: the IC50 in [2] is 30 nM; in assay [4] it was 20 nM; in assay [9], 40 nM; in [11], more than 10000 nM.

In the case of `Cc1ccc(S(=O)(=O)N2CCC[C@@H](OC(=O)c3cc(O)c(C(=O)c4c(O)cccc4C(=O)O)c(O)c3)[C@H](NC(=O)c3ccc(O)cc3)C2)cc1`, the IC50 amounted to 6100 nM in assay [1]; 70 nM in [3]; 4200 nM in assay [4]; 100 nM in assay [5]; 3500 nM in [6]; 20 nM in assay [8]. In addition, the IC50 in assay [9] was more than 150000 nM; in assay [10], 15000 nM.

Consider `CN(C)C(COC(=O)c1cc(O)c(C(=O)c2c(O)cccc2C(=O)O)c(O)c1)Cc1ccc(O)cc1` (centres undefined), for which the IC50 in assay [1] was determined as 4000 nM; in assay [3], 880 nM; in [4], 270 nM; in [5], 1400 nM; in assay [6], 4200 nM; in [8] it was 500 nM. Further, the IC50 in assay [9] is more than 50000 nM; in [10], 30000 nM.

Regarding `O=C(NCCOC(=O)c1cc(O)c(C(=O)c2c(O)cccc2C(=O)O)c(O)c1)c1ccc(O)cc1`, the 50% inhibitory concentration (IC50) was found to be 11000 nM in [1]; 4500 nM in assay [3]; 410 nM in assay [4]; 230 nM in [5]; 6600 nM in assay [6]; 7500 nM in assay [8]. Further, the figures for the IC50 in assay [9] and in [10] were 8400 nM and 13000 nM, respectively.

Take `O=C(OC[C@H](Cc1ccc(O)cc1)NS(=O)(=O)c1ccccc1)c1cc(O)c(C(=O)c2c(O)cccc2C(=O)O)c(O)c1`: the 50% inhibitory concentration (IC50) in [1] was 1900 nM; in assay [3] it was 230 nM; in assay [4], 30 nM; in assay [5] it was 20 nM; in assay [6] it was 2600 nM; in assay [8], 20 nM. Besides, the IC50 was more than 50000 nM in [9] and 2300 nM in assay [10].

Usually IC50 stands for the midpoint of a concentration-inhibition curve.

Source of the values: ChEMBL document CHEMBL1129461 (J Med Chem, 1996).
